Legend:
[1] = Antiepileptic activity in male CF1 mice 30 min after administration measured in subcutaneous pentylenetetrazole (scMet) test at a dose of 300 mg/kg (no. of animals treated /protected); activity value is 1/1; format: functional, Mus musculus
[2] = Antiepileptic activity in male CF1 mice 30 min after administration measured in maximum electroshock seizure(MES) test at a dose of 300 mg/kg (no. of animals treated /protected); activity value is 1/1; format: functional, Mus musculus
[3] = Antiepileptic activity in male CF1 mice 4 hr after administration measured in maximum electroshock seizure(MES) test at a dose of 300 mg/kg (no. of animals treated /protected); activity value is 1/1; format: functional, Mus musculus
[4] = Antiepileptic activity in male CF1 mice 4 hr after administration measured in neurological toxicity (Tox) test at a dose of 300 mg/kg (no. of animals treated /protected); activity value is 0/2; format: functional, Mus musculus
[5] = Antiepileptic activity in male CF1 mice 4 hr after administration measured in subcutaneous pentylenetetrazole (scMet) test at a dose of 300 mg/kg; activity value is 0/1; format: functional, Mus musculus
[6] = Dose at which anticonvulsant activity was observed in mice; format: functional, Mus musculus
[7] = Antiepileptic activity in male CF1 mice 30 min after administration measured in neurological toxicity (Tox) test at a dose of 300 mg/kg (no. of animals treated /protected); activity value is 0/4; format: functional, Mus musculus
[8] = Dose elevating electroshock induced seizure by 20% in CF1 mice after ip administration.; format: functional, Mus musculus
Procedure, shortened: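 In CF1 male mice (ca. 24–34 g), compound was given ip in 0.5% methylcellulose. The current giving hind limb extension in 50% of mice was found by the up-and-down method, with 15–25 mice per group and a vehicle control group run with each experimental group. At least three doses were tested. The dose raising threshold current by 20% was taken from a plot of dose against % threshold increase.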

[9] = Dose protecting 50% of the mice from tonic hind limb extension at the time of […] after ip administration.; format: functional; conditions: Mus musculus, Hindlimb
Procedure, shortened: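 Phase II quantification in CF1 male mice (ca. 24–34 g), dosing ip or po in 0.5% methylcellulose suspension. ED50 is protection from tonic hind limb extension in MES. TD50 is rotorod neurotoxicity. Both were read at time of peak effect and derived by Litchfield–Wilcoxon with 95% confidence limits.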

[10] = Antiepileptic activity in male CF1 mice 30 min after administration measured in subcutaneous pentylenetetrazole (scMet) test at a dose of 300 mg/kg (no. of animals treated /protected); activity value is 0/1; format: functional, Mus musculus
[11] = Antiepileptic activity in male CF1 mice 30 min after administration measured in maximum electroshock seizure(MES) test at a dose of 300 mg/kg (no. of animals treated /protected); activity value is 0/1; format: functional, Mus musculus
[12] = Time of peak anticonvulsant effect in CF1 MICE after ip administration.; format: functional, Mus musculus
Procedure, shortened: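 Male CF1 mice (ca. 24–34 g), compound in 0.5% methylcellulose suspension given ip or po; time (h) at which MES protection (against tonic hind limb extension) peaked was recorded and used for ED50 determination.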

[13] = Antiepileptic activity in male CF1 mice 4 hr after administration measured in neurological toxicity (Tox) test at a dose of 300 mg/kg (no. of animals treated /protected); activity value is 0/4; format: functional, Mus musculus
[14] = Antiepileptic activity in male CF1 mice 4 hr after administration measured in subcutaneous pentylenetetrazole (scMet) test at a dose of 300 mg/kg (no. of animals treated /protected); activity value is 0/1; format: functional, Mus musculus
[15] = Antiepileptic activity in male CF1 mice 30 min after administration measured in neurological toxicity (Tox) test at a dose of 300 mg/kg (no. of animals treated /protected); activity value is 0/8; format: functional, Mus musculus
[16] = Antiepileptic activity in male CF1 mice 0.25 hr after oral administration measured in maximum electroshock seizure(MES) test at a dose of 50 mg/kg (no. of animals treated /protected); activity value is 2/4; format: functional, Mus musculus
[17] = Antiepileptic activity in male CF1 mice 0.25 hr after oral administration measured in neurological toxicity (Tox) test at a dose of 50 mg/kg (no. of animals treated /protected); activity value is 0/4; format: functional, Mus musculus
[18] = Antiepileptic activity in male CF1 mice 0.5 hr after oral administration measured in maximum electroshock seizure(MES) test at a dose of 50 mg/kg (no. of animals treated /protected); activity value is 4/4; format: functional, Mus musculus
[19] = Antiepileptic activity in male CF1 mice 0.5 hr after oral administration measured in neurological toxicity (Tox) test at a dose of 50 mg/kg (no. of animals treated /protected); activity value is 0/4; format: functional, Mus musculus
[20] = Antiepileptic activity in male CF1 mice 1 hr after oral administration measured in maximum electroshock seizure(MES) test at a dose of 50 mg/kg (no. of animals treated /protected); activity value is 3/4; format: functional, Mus musculus
[21] = Antiepileptic activity in male CF1 mice 1 hr after oral administration measured in neurological toxicity (Tox) test at a dose of 50 mg/kg (no. of animals treated /protected); activity value is 0/4; format: functional, Mus musculus
[22] = Antiepileptic activity in male CF1 mice 2 hr after oral administration measured in maximum electroshock seizure(MES) test at a dose of 50 mg/kg (no. of animals treated /protected); activity value is 2/4; format: functional, Mus musculus
[23] = Antiepileptic activity in male CF1 mice 2 hr after oral administration measured in neurological toxicity (Tox) test at a dose of 50 mg/kg (no. of animals treated /protected); activity value is 0/4; format: functional, Mus musculus
[24] = Antiepileptic activity in male CF1 mice 4 hr after oral administration measured in maximum electroshock seizure(MES) test at a dose of 50 mg/kg (no. of animals treated /protected); activity value is 2/4; format: functional, Mus musculus
[25] = Antiepileptic activity in male CF1 mice 4 hr after oral administration measured in neurological toxicity (Tox) test at a dose of 50 mg/kg (no. of animals treated /protected); activity value is 0/4; format: functional, Mus musculus
[26] = Oral dose producing neurotoxic effects in 50% of rats; format: ADME, organism-based; conditions: rat, in vivo
Procedure, shortened: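 Phase VI screen in male Sprague-Dawley rats dosed orally. MES protection and rotorod toxicity were scored as animals responding over animals tested at 0.25, 0.5, 1, 2 and 4 h.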

[27] = Protective index was measured as TD50/ED50 in rat on oral administration; format: ADME, organism-based; conditions: in vivo, read-out: PI

COC(=O)C1C(=O)C=C(NCc2ccc(Cl)cc2)CC1C (centres undefined)
Activity [1]: 1 | Activity [2]: 1 | Activity [3]: 1 | Activity [4]: 0 | Activity [5]: 0 | Dose [6]: >100 mg/kg | Activity [7]: 0

COC(=O)C1C(=O)C=C(NCc2ccc(F)cc2)CC1C (centres undefined)
Dose [8]: 10 mg/kg | ED50 [9]: 159 mg/kg | Activity [10]: 0 | Activity [11]: 0 | TPE [12]: 0.5 | Activity [3]: 1 | Activity [13]: 0 | Activity [14]: 0 | Dose [6]: >100 mg/kg | Activity [15]: 0 | Activity [16]: 2 | Activity [17]: 0 | Activity [18]: 4 | Activity [19]: 0 | Activity [20]: 3 | Activity [21]: 0 | Activity [22]: 2 | Activity [23]: 0 | Activity [24]: 2 | Activity [25]: 0 | TD50 [26]: > 230 mg/kg | selectivity ratio [27]: 4.7
